Data from ChEMBL document CHEMBL1156387, “Novel esters of glaucarubolone as inducers of terminal differentiation of promyelocytic HL-60 cells and inhibitors of 7,12-dimethylbenz[a]anthracene-induced preneoplastic lesion formation in mouse mammary organ culture” (J Nat Prod, 2001).

Assays:
[1] = system: HL-60; assay: Cytotoxicity against human HL60 cells assessed as loss of membrane integrity after 4 days by trypan blue exclusion assay; assay type: functional, cell-based; details: HL-60, 96 h
In short: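 After 18 h recovery at 10^5 cells/mL, HL-60 cells were treated 4 days with samples (final DMSO 0.1% v/v). Cells were mixed 1:4 with trypan blue (0.2% w/v in PBS), held at least 5 min at room temperature and counted by hemocytometer. Viability was taken from duplicate samples; IC50 from 5–7 concentrations in duplicate.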

[2] = system: HL-60; assay: Selectivity index, ratio of cytotoxic IC50 to antiproliferative IC50 for human HL60 cells; assay type: functional
In short: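 Index = cytotoxic IC50 (trypan blue, 4-day HL-60 exposure) divided by antiproliferative IC50 ([3H]thymidine incorporation), each from dose–response with at least five points.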

[3] = system: HL-60; assay: Antiproliferative activity against human HL60 cells assessed as inhibition of [3H]thymidine incorporation after 4 days by liquid scintillation counter; assay type: functional, cell-based
In short: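 HL-60 cells in log phase diluted to 10^5 cells/mL, preincubated 18 h, then exposed to samples in DMSO (final 0.1% v/v; DMSO-only controls) for 4 days. Cells then pulsed with [3H]thymidine (0.5 μCi/mL, 65 Ci/mmol) for 18 h at 37 °C, 5% CO2, harvested onto glass fiber filters, scintillation counted; incorporation per 10^6 cells as % of DMSO control. IC50 from 5–7 concentrations in duplicate.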

[4] = system: HL-60; assay: Induction of cell differentiation in human HL60 cells assessed as superoxide anion production after 4 days by NBT reduction assay; assay type: functional, cell-based; details: HL-60, 96 h
In short: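 Cells diluted to 10^5/mL and recovered overnight were exposed 4 days to samples (0.1% v/v DMSO final). Cell suspension (10^6 cells) was mixed 1:1 with NBT 2 mg/mL plus TPA 1 μg/mL in PBS and held 1 h at 37 °C. Formazan-positive cells were counted microscopically among >200 cells. EC50 from 5–7 concentrations in duplicate; 1α,25-dihydroxyvitamin D3 served as reference.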

[5] = Inhibition of DMBA-induced preneoplastic lesion formation in a BALB/c mouse mammary organ culture at 2 uM pretreated for 10 days before DMBA-challenge measured after 14 days; assay type: functional; details: Mammary gland
In short: (§1)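 Female BALB/c mice, 4 weeks old, primed 9 days with estradiol 1 μg plus progesterone 1 mg. Thoracic glands were cultured 10 days with insulin, prolactin, aldosterone and hydrocortisone plus test agent at 2 μM. DMBA 2 μg/mL was given for 24 h on day 3. Regression followed for 14 days in insulin alone. Glands were formalin-fixed and alum carmine-stained. Lesion incidence gave % inhibition versus DMBA control. Toxicity was scored as duct dilation or amorphous disintegration.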

[6] = Toxicity in BALB/c mouse mammary organ culture assessed as morphological changes in mammary gland at 2 uM after 10 days; assay type: tissue-based; details: ex_vivo, 240 h; in short: as §1

SMILES	IC50 [1] [µM]	Ratio IC50 [2]	IC50 [3] [µM]	EC50 [4] [µM]	inhibition at 2 µM [5] [%]	Activity [6]
CC1=CC(=O)[C@@H](O)[C@]2(C)[C@H]3[C@]4(O)OC[C@]35[C@H]([C@@H](C)[C@H]4O)[C@@H](OC(=O)C(=O)O[C@H]3C(=O)O[C@@H]4C[C@H]6C(C)=CC(=O)[C@@H](O)[C@]6(C)[C@H]6[C@]7(O)OC[C@]64[C@@H]3[C@@H](C)[C@H]7O)C(=O)O[C@@H]5C[C@@H]12.O=C(O)C(=O)O	1.8	3.6	0.5	> 1.5	–	–
CC1=CC(=O)[C@@H](O)[C@]2(C)[C@H]3[C@]4(O)OC[C@]35[C@H]([C@@H](C)[C@H]4O)[C@@H](OC(=O)CC(C)(C)OP(=O)(O)O)C(=O)O[C@@H]5C[C@@H]12	4.4	6.5	0.7	3	–	–
CC1=CC(=O)[C@@H](O)[C@]2(C)[C@H]3[C@]4(O)OC[C@]35[C@H]([C@@H](C)[C@H]4O)[C@@H](OC(=O)CC(O)(C(C)C)C(C)C)C(=O)O[C@@H]5C[C@@H]12	0.009	1	0.009	0.009	–	–
CC1=CC(=O)[C@@H](O)[C@]2(C)[C@H]3[C@]4(O)OC[C@]35[C@H]([C@@H](C)[C@H]4O)[C@@H](OC(=O)CC(O)(CC(C)C)CC(C)C)C(=O)O[C@@H]5C[C@@H]12	0.04	1	0.04	> 0.05	–	–
CCCC(=O)O[C@H]1C(=O)O[C@@H]2C[C@H]3C(C)=CC(=O)[C@@H](O)[C@]3(C)[C@H]3[C@]4(O)OC[C@]32[C@@H]1[C@@H](C)[C@H]4O	3	–	> 3	> 3	82	Non-toxic
CC1=CC(=O)[C@@H](O)[C@]2(C)[C@H]3[C@]4(O)OC[C@]35[C@H]([C@@H](C)[C@H]4O)[C@@H](OC(=O)CC(C)C)C(=O)O[C@@H]5C[C@@H]12	1.5	1.5	1	> 2	–	–
CC1=CC(=O)[C@@H](O)[C@]2(C)[C@H]3[C@]4(O)OC[C@]35[C@H]([C@@H](C)[C@H]4O)[C@@H](OC(=O)C3(CO)CC3)C(=O)O[C@@H]5C[C@@H]12	2.8	2.9	1	2	–	–
CC1=CC(=O)[C@@H](O)[C@]2(C)[C@H]3[C@]4(O)OC[C@]35[C@H]([C@@H](C)[C@H]4O)[C@@H](OC(=O)[C@@H](C)CO)C(=O)O[C@@H]5C[C@@H]12	2.5	4.3	0.6	1.9	–	–
CC1=CC(=O)[C@@H](O)[C@]2(C)[C@H]3[C@]4(O)OC[C@]35[C@H]([C@@H](C)[C@H]4O)[C@@H](OC(=O)C(C)(C)C(=O)O)C(=O)O[C@@H]5C[C@@H]12	> 7	>2.2	3.2	> 7	–	–
CC1=CC(=O)[C@@H](O)[C@]2(C)[C@H]3[C@]4(O)OC[C@]35[C@H]([C@@H](C)[C@H]4O)[C@@H](OC(=O)CN(C)C)C(=O)O[C@@H]5C[C@@H]12	0.8	1.6	0.5	0.5	–	–
CC1=CC(=O)[C@@H](O)[C@]2(C)[C@H]3[C@]4(O)OC[C@]35[C@H]([C@@H](C)[C@H]4O)[C@@H](OC(=O)C(C)(C)CO)C(=O)O[C@@H]5C[C@@H]12	0.6	3.1	0.2	0.5	–	–
CC1=CC(=O)[C@@H](O)[C@]2(C)[C@H]3[C@]4(O)OC[C@]35[C@H]([C@@H](C)[C@H]4O)[C@@H](OC(=O)C=C(C3CC3)C3CC3)C(=O)O[C@@H]5C[C@@H]12	0.75	3.9	0.2	0.6	–	–
CC[C@@](O)(CC(=O)O[C@H]1C(=O)O[C@@H]2C[C@H]3C(C)=CC(=O)[C@@H](O)[C@]3(C)[C@H]3[C@]4(O)OC[C@]32[C@@H]1[C@@H](C)[C@H]4O)C(C)C	0.013	1.2	0.011	0.017	–	–
CC1=CC(=O)[C@@H](O)[C@]2(C)[C@H]3[C@]4(O)OC[C@]35[C@H]([C@@H](C)[C@H]4O)[C@@H](OC(=O)CC3(O)CCCC3)C(=O)O[C@@H]5C[C@@H]12	0.38	2.1	0.19	0.13	–	–
CC1=CC(=O)[C@@H](O)[C@]2(C)[C@H]3[C@]4(O)OC[C@]35[C@H]([C@@H](C)[C@H]4O)[C@@H](OC(=O)C=C(C(C)C)C(C)C)C(=O)O[C@@H]5C[C@@H]12	0.13	1.9	0.07	0.09	–	–
CC1=CC(=O)[C@@H](O)[C@]2(C)[C@H]3[C@]4(O)OC[C@]35[C@H]([C@@H](C)[C@H]4O)[C@@H](OC(=O)C[C@]3(O)CC(C)CCC3C(C)C)C(=O)O[C@@H]5C[C@@H]12 (stereo partly specified)	0.9	2.3	0.4	0.3	–	–
CC1=CC(=O)[C@@H](O)[C@]2(C)[C@H]3[C@]4(O)OC[C@]35[C@H]([C@@H](C)[C@H]4O)[C@@H](OC(=O)CC3(O)C(C)(C)CCC3(C)C)C(=O)O[C@@H]5C[C@@H]12	0.05	1.3	0.04	0.025	–	–
CC1=CC(=O)[C@@H](O)[C@]2(C)[C@H]3[C@]4(O)OC[C@]35[C@H]([C@@H](C)[C@H]4O)[C@@H](OC(=O)[C@H](C)CO)C(=O)O[C@@H]5C[C@@H]12	6.2	4.2	1.5	> 6	–	–
CC[C@](C)(O)C(=O)O[C@H]1C(=O)O[C@@H]2C[C@H]3C(C)=CC(=O)[C@@H](O)[C@]3(C)[C@H]3C4(O)OC[C@]32[C@@H]1[C@@H](C)[C@H]4O (single isomer, unassigned) [GLAUCARUBINONE]	1	2.1	0.5	1.8	–	–
COC(=O)[C@@]12OC[C@]34[C@H]([C@@H](O)[C@@H]1O)[C@@]1(C)CC(=O)C(O)=C(C)[C@@H]1C[C@H]3OC(=O)[C@H](OC(=O)C=C(C)C)[C@@H]24 [BRUSATOL]	–	–	–	–	–	Non-toxic
COC(=O)[C@]12OC[C@]34[C@H]([C@@H](O)[C@@H]1O)[C@@]1(C)CC(=O)C(O)=C(C)[C@@H]1C[C@H]3OC(=O)[C@H](OC(=O)C=C(C)C)[C@@H]24 [BRUSATOL]	0.17	2.5	0.07	0.07	70	–
CC1=CC(=O)[C@@H](O)[C@]2(C)[C@H]3[C@]4(O)OC[C@]35[C@H]([C@@H](C)[C@H]4O)[C@@H](O)C(=O)O[C@@H]5C[C@@H]12 [GLAUCARUBOLONE]	1.3	3.3	0.4	1.3	–	–
CC(=O)O[C@H]1C(=O)O[C@@H]2C[C@H]3C(C)=CC(=O)[C@@H](O)[C@]3(C)[C@H]3[C@]4(O)OC[C@]32[C@@H]1[C@@H](C)[C@H]4O [HOLACANTHONE]	0.5	2.5	0.2	0.2	–	–
CC[C@](C)(OC(C)=O)C(=O)O[C@H]1C(=O)O[C@@H]2C[C@H]3C(C)=CC(=O)[C@@H](O)[C@]3(C)[C@H]3[C@@H](O)[C@H](O)[C@@]4(C)OC[C@]32[C@@H]14 [QUASSIMARIN]	0.13	2.2	0.06	0.09	–	–
CC[C@@H](C)C(=O)O[C@H]1C(=O)O[C@@H]2C[C@H]3C(C)=CC(=O)[C@@H](O)[C@]3(C)[C@H]3[C@@H](O)[C@H](O)[C@]4(C)OC[C@]32[C@@H]14 [SIMALIKALACTONE D]	0.2	–	> 0.2	> 0.2	–	–
CC1=CC(=O)[C@@H](O)[C@]2(C)[C@H]3[C@]4(O)OC[C@]35[C@H]([C@@H](C)[C@H]4O)[C@@H](OC(=O)CC(C)(C)O)C(=O)O[C@@H]5C[C@@H]12 [SOULARUBINONE]	0.4	4.2	0.1	0.2	–	–
CC1=CC(=O)[C@@H](O)[C@]2(C)[C@H]3[C@@H](O)[C@H](O)[C@@]4(C)OC[C@@]35[C@@H](C[C@@H]12)OC(=O)[C@H](O)[C@@H]45 [YADANZIOLIDE C]	> 10	>6.7	1.5	10	–	–
